# In the library only some 1.8% were active in any assay of this set; here they are far more common.
# APJ ag – agonists of human apelin receptor APJ, primary screen, CHO-K1 cells, PathHunter beta-arrestin, luminescence; activation, % at 20 µM; 0% DMSO wells, 100% apelin; P35414; 330,000 tested, 0.11% active;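 active means activation more than six SD over the plate average, tested at 20 µM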
#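 Assay system: CHO-K1 APJ beta-arrestin complementation cell line / Compound: single test compound dose, 20 µM final, 1% DMSO / Times: overnight seeding, 90 min compound at 25 °C, 1 h detection / Technique: beta-gal luminescence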
# APJ antag – antagonists of human apelin receptor APJ, primary screen, CHO-K1 cells, beta-arrestin complementation, luminescence; 330,000 tested, 0.32% active; AID 2521, 2010; P35414; inhibition, % at 20 µM;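 active means inhibition above about 40% at 20 µM, limit read from the data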;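 further: cells challenged with 10 nM apelin-13 agonist together with compound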
# CCR6 antag – CCR6 receptor antagonists, primary screen, cell-based, CHO-K1, luminescence, beta-arrestin, uHTS. 340,000 tested, 0.49% active. AID 493098, 2011. C-C chemokine receptor type 6 (Homo sapiens), P51684. inhibition, % at 20 µM. CHO-K1 CCR6 PathHunter beta-arrestin, CCL20-stimulated;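 active means compounds whose inhibition of the agonist-driven luminescence signal at 20 µM reaches about 50%, limit read from the data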;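 further: cells stimulated with CCL20 at 14 nM final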
# Target sequence (P51684 whole entry, looked up): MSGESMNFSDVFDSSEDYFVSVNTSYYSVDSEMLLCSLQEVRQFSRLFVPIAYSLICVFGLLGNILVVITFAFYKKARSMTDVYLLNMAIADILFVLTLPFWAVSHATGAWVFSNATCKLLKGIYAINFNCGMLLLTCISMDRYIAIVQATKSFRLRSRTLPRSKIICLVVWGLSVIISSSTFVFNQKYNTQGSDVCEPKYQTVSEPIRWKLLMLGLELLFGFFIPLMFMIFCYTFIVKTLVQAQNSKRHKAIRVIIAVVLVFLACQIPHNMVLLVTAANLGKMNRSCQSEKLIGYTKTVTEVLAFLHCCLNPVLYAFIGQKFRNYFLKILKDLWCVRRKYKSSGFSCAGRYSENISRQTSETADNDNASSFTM
# B2AR ag – beta2AR agonists driving receptor internalization, primary screen, cell-based, FAP fluorogen, flow cytometry; 340,000 tested, 0.43% active; response, % (test concentration not listed); Beta-2 adrenergic receptor (Homo sapiens), P07550; Am2.2-beta2AR cells;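 active means response above a set limit, near 3 SD of response in nonfluorescent compounds, cut at about 42% in these data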
# CXCR6 inh – CXCR6 receptor inhibitors, primary screen, cell-based, beta-arrestin, luminescence, CHO-K1 PathHunter, 1536-well; 360,000 tested, 0.36% active; AID 602244, 2012; inhibition, % at 20 µM; C-X-C chemokine receptor type 6 (Homo sapiens), O00574; in the data active means inhibition above about 34%, passing the limit was not always enough;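 further: antagonist mode with CXCL16 agonist at 10 nM final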
# EBI2 block – EBI2 receptor antagonists, beta-arrestin recruitment, primary screen, cell-based, luminescence, 7a,25-OHC stimulation, uHTS. 360,000 tested, 0.81% active. 7a,25-OHC stimulated. inhibition, % at 5 µM. G-protein coupled receptor 183 (Homo sapiens), P32249; in the data active means inhibition above about 38%;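 further: enzyme fragment complementation signal reports receptor beta-arrestin coupling in cells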
# EBI2 antag conf – EBI2 antagonist hit retest, beta-arrestin, confirmation, cell-based, single concentration, luminescence, 7a,25-OHC stimulation; 7a,25-OHC antagonism; 2,400 tested, 29% active; AID 651997, 2013; inhibition, % at 5 µM; shares compounds with EBI2 block;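 active means inhibition of at least 50%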
# EBI2 ag – EBI2 agonist activity of antagonist hits, confirmation, counter-screen for EBI2 antagonist project, cell-based, single concentration, agonist mode, luminescence. shares compounds with EBI2 block. AID 652000, 2013. activation, % at 5 µM. EBI2-expressing cells, 60 min; 0% vehicle, 100% 7α,25-dihydroxycholesterol control. 2,400 tested, under 10 active;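 active means activation of at least 50%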
# bGal counter – E. coli beta-galactosidase enzyme inhibition, confirmation, counter-screen for EBI2 antagonist project, biochemical, luminescence, single concentration; shares compounds with EBI2 block; 2,400 tested, 1% active; inhibition, % at 5 µM; purified beta-galactosidase, luminescent Galacton Star, 15 min;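 active means replicate-average signal at least 3 plate SD below neutral wells, shown as high inhibition, flagging enzyme-inhibiting false positives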;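 further: higher means stronger loss of beta-gal luminescence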
# Hits are given with their value; . = inactive; / = no result given.
SMILES,APJ ag,APJ antag,CCR6 antag,B2AR ag,CXCR6 inh,EBI2 block,EBI2 antag conf,EBI2 ag,bGal counter
Cc1c(C(=O)N2CCN(C(=O)c3ccccc3)CC2)oc2ccc(F)cc12,.,.,.,.,.,51.1,.,.,.
CCc1nc2ccc(C(=O)N3CCN(C(=O)c4ccco4)CC3)cn2c1N(CCC(C)C)CCN(C)C,/,/,/,/,.,.,/,/,/
O=C(c1ccc(-n2cccc2)cc1)N1CCN(Cc2ccccc2)CC1,.,.,.,.,.,84,73,.,.
CCC(CC)n1c(C)cc(=O)n1C(CC)CC,/,/,.,.,.,.,/,/,/
C=CCn1c(SCc2ccc(C(=O)Nc3ccccc3)cc2)nnc1-c1ccccc1,.,.,.,.,.,49,.,.,.
CC1(CNC(=O)C(=O)NCC2(C)CO2)CO1 (centres undefined),/,/,.,.,.,.,/,/,/
CN1CCN(NC(=O)/C=C/c2cccc(Cl)c2)CC1,.,.,.,.,.,.,/,/,/
COc1ccc(NC(=O)C[C@H]2C(=O)N(c3ccc(Br)cc3)C[C@@H]2CSC)cc1,/,/,/,/,.,.,/,/,/
COc1cc(NC(=O)COc2ccc([N+](=O)[O-])cc2)ccc1NC(=O)c1ccco1,/,/,/,/,.,.,/,/,/
O=C(O[C@@H]1OC2COC(=O)c3cc(O)c(O)c(O)c3-c3c(cc(O)c(O)c3O)C(=O)O[C@@H]([C@H]1O)[C@@H]2O)c1cc(O)c(O)c(O)c1,/,/,.,.,.,.,/,/,/
O=C(O)c1cc(NC(=O)c2ccc3c(c2)C(=O)N(Cc2cccnc2)C3=O)cc(C(=O)O)c1,.,.,.,.,.,.,/,/,/
COCC(O)Cn1ccnc1[N+](=O)[O-] (centres undefined),/,/,/,/,.,.,/,/,/
Cc1occc1-c1nnc(SCC(=O)NCCc2ccccc2)n1C(C)c1ccccc1 (centres undefined),.,.,.,.,.,51,.,.,.
CN(CC(=O)Nc1cccc(S(=O)(=O)N2CCOCC2)c1)CC(=O)Nc1ccc(Cl)c(C(F)(F)F)c1,.,.,.,.,.,.,/,/,/
Cc1ccc(OCC(O)CN2CCN(CC(O)COc3ccc(C)cc3)CC2)cc1 (centres undefined),.,.,.,.,.,45,.,.,.
O=C(O)C(Cc1cccs1)c1cccs1 (centres undefined),/,/,.,.,.,.,/,/,/
COCCOC(=O)c1c(NC(=O)CN(C)c2ccccc2)sc(C(N)=O)c1C,.,.,.,.,.,88.0,53.9,.,.
c1ccc(-c2csc(Nc3ccc4c(c3)OCO4)n2)cc1,/,/,/,/,.,44,.,.,.
CNC(=O)c1ccc(NC(=O)c2ccccc2OCc2c(C)noc2C)cc1,/,/,/,/,.,.,/,/,/
COc1ccc2nc(C)cc(SCC(=O)N/N=C/c3cccc4ccccc34)c2c1,.,.,.,.,.,45.9,.,.,.
O=C(Nc1ccccc1)N1CCC(c2nc(-c3ccc(S(=O)(=O)N4CCOCC4)cc3)no2)CC1,.,.,.,.,.,45,.,.,.
O=C1N[C@@H](Cc2ccccc2)COC(=O)[C@@H](Cc2ccc(F)cc2)C/C=C\C[C@@H]1CC(=O)N(CCO)Cc1ccccc1,.,.,.,.,.,.,/,/,/
O=C(CCS(=O)(=O)c1ccccc1)Nc1nc(-c2cccs2)cs1,.,.,.,.,.,.,/,/,/
O=C(CC(=O)c1cc(Cl)ccc1O)c1ccccc1,.,.,.,.,.,.,/,/,/
Cc1cccc(C(=O)Nc2nnc(S(=O)(=O)N3CCC(C)CC3)s2)c1,.,.,.,.,.,.,/,/,/
SMILES,APJ ag,APJ antag,CCR6 antag,B2AR ag,CXCR6 inh,EBI2 block,EBI2 antag conf,EBI2 ag,bGal counter
CC(C)(C)S(=O)(=O)N1C[C@H]2CC/C=C\C/C=C\2[C@@H]1CCO,/,/,/,/,.,.,/,/,/
CC(C)Cn1nc(C(=O)NCc2ccccc2CN2CCCC2)c2ccccc2c1=O,.,.,.,.,.,.,/,/,/
Cc1cccc(C(=O)N2CCC(c3nc(-c4ccc(S(=O)(=O)N5CCOCC5)cc4)no3)CC2)c1,.,.,.,.,.,79,54,.,.
COc1ccc(CCC(=O)N2CCN(C3CCCCC3)CC2)cc1,.,.,.,.,.,45,.,.,.
Cc1cccc2c1NC(=O)C2(c1ccc(O)cc1)c1ccc(O)cc1,.,.,.,.,.,.,/,/,/
COC(=O)[C@]1(C)N[C@H](CN(C)C(=O)c2ccccc2)[C@@H]2C(=O)N(C)C(=O)[C@@H]21,.,.,.,.,.,.,/,/,/
CC(C)[C@H](NC(=O)N1CC(=O)Nc2ccccc21)C(=O)N1CCC[C@H]1C(=O)O,.,.,.,.,.,.,/,/,/
O=C(/C=C/c1ccc(S(=O)(=O)NCc2ccco2)cc1)NCc1cccc(Cl)c1,.,.,.,.,.,.,/,/,/
COC(=O)/C=C1\C(=O)N(c2nc3ccccc3s2)C(=S)N1c1ccc(F)cc1,.,.,.,.,.,89,90,.,.
CN(CC(=O)Nc1ccc(Cl)c(C(F)(F)F)c1)C(=O)c1ccccc1SCC(=O)N1CCCC1,/,/,.,.,.,.,/,/,/
C(=C\c1ccccc1)/CN1CCN(C(c2cccc3ccccc23)c2nnnn2-c2ccc3c(c2)OCCO3)CC1 (centres undefined),/,/,/,/,.,55,.,.,.
Clc1ccc(-c2nnc(CSc3nnc(-c4cccs4)n3Cc3ccccc3)o2)cc1,.,.,.,.,.,88,60,.,.
CCOC(=O)c1[nH]c2ccc(OCC)cc2c1CCCN1C(=O)c2ccccc2C1=O,.,.,.,.,.,45.9,.,.,.
Cn1cccc1Cc1nnc(SCC(=O)Nc2ccc(F)cc2)n1CCc1ccccc1,.,.,.,.,.,51,.,.,.
O=Cc1c(NCCc2ccc(F)cc2)c2ccccc2[nH]c1=O,.,.,.,.,.,45,.,.,.
O=C(NCc1ccc(Cl)cc1)C1CCN(S(=O)(=O)c2cccnc2)CC1,.,.,.,.,.,50,.,.,.
O=C1C=C(c2ccc(C(=O)O)c(Cl)c2)C[C@@H](c2ccc3c(c2)OCO3)C1,.,.,.,.,.,.,/,/,/
COc1ccc(OCC(=O)N(C)Cc2ccccc2)cc1,.,.,.,.,.,63,56,.,.
